Values joined by “and” are separate entries in the source; they are usually repeats but may differ in a detail not shown here. Equal entries are not always repeated.
Legend:
HeLa = assay: Cytotoxic effect against human cervical carcinoma cell line (HeLa); format: functional, cell-based
In short: (§1)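 MTT assay on cells in log-phase growth, seeded at 2.5 × 10³ cells/well and kept at 37 °C in 5% CO₂. Compounds were added 24 h after seeding as serial PBS dilutions of a […] DMSO stock. After 72 h exposure, MTT was added for 4 h, then DMSO; absorbance read at 570 nm. At least three experiments; IC50 taken from the mean % absorbance versus concentration.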

[1] = Inhibitory concentration against CDK1/Cyclin B complex from Marthasterias glacialis M-phase oocytes; format: cell-based; details: oocyte
PC-3 = assay: Cytotoxic effect against human prostate carcinoma cell line (PC-3); format: functional, cell-based; in short: as §1
HT-29 = assay: Cytotoxic effect against human colon carcinoma cell line (HT-29); format: functional, cell-based; in short: as §1

| SMILES | IC50 (HeLa) [µM] | IC50 [1] | IC50 (PC-3) [µM] | IC50 (HT-29) [µM] |
| --- | --- | --- | --- | --- |
| Nc1[nH]nc2nnc(-c3ccco3)cc12 | > 100 | 5.3 µM | > 100 | > 100 |
| Nc1nn(CCOCCO)c2nnc(-c3ccccc3)c(-c3ccccc3)c12 | > 100 | > 50 µM | > 100 | > 100 |
| Nc1[nH]nc2nnc(-c3ccc(C(F)(F)F)cc3)c(-c3ccc(C(F)(F)F)cc3)c12 | > 100 | > 50 µM |  | > 100 |
| CCNC(=O)Nc1[nH]nc2nnc(-c3ccco3)cc12 |  | 8.8 µM |  |  |
| CC(=O)n1nc(N)c2c(-c3ccccc3)c(-c3ccccc3)nnc21 | > 100 | > 50 µM | > 100 | > 100 |
| CC(=O)Nc1nn(C(C)=O)c2nnc(-c3ccccc3)c(-c3ccccc3)c12 | > 100 | > 50 µM | > 100 | > 100 |
| Nc1[nH]nc2nnc(-c3ccc([N+](=O)[O-])cc3)c(-c3ccc([N+](=O)[O-])cc3)c12 | > 100 | > 50 µM |  | > 100 |
| Nc1n[nH]c2nnc(-c3ccccc3)cc12 | > 100 | > 50 µM |  | 80.8 |
| Cc1n[nH]c2nnc(N)c-2c1C | > 100 | > 50 µM |  | > 100 |
| Nc1[nH]nc2nnc(-c3ccco3)c(-c3ccco3)c12 | > 100 | 1.5 µM |  | > 100 |
| CCNC(=O)Nc1[nH]nc2nnc(-c3ccccc3)c(-c3ccccc3)c12 | 60.4 | 7.5 µM | > 100 | > 100 |
| NNc1[nH]nc2nnc(-c3ccccc3)c(-c3ccccc3)c12 |  | 8.5 µM |  |  |
| Nc1[nH]nc2nnc(-c3ccc(-c4ccccc4)cc3)c(-c3ccc(-c4ccccc4)cc3)c12 | > 100 | > 50 µM |  | > 100 |
| Nc1ccc(-c2[nH]nc3nnc(N)c-3c2-c2ccc(N)cc2)cc1 | > 100 | > 50 µM |  | 10.5 |
| Nc1nn(Cc2ccccc2)c2nnc(-c3ccccc3)c(-c3ccccc3)c12 | > 100 | > 50 µM | > 100 | > 100 |
| Nc1nn(COCCO)c2nnc(-c3ccccc3)c(-c3ccccc3)c12 | > 100 | > 50 µM | > 100 | > 100 |
| COc1ccc(-c2[nH]nc3nnc(N)c-3c2-c2ccc(OC)cc2)cc1 | > 100 | 15 µM | > 100 | > 100 |
| CC(=O)Nc1[nH]nc2nnc(-c3ccccc3)c(-c3ccccc3)c12 | > 100 | > 50 µM | > 100 | > 100 |
| O=C(Nc1ccccc1)Nc1[nH]nc2nnc(-c3ccccc3)c(-c3ccccc3)c12 | 2.93 | 9 µM | > 100 | > 100 |
| Nc1n[nH]c2nnc(-c3ccccc3)c(-c3ccccc3)c12 | > 100 | 3 µM and 6.1 µM | > 100 | > 100 |
| Nc1[nH]nc2nnc(-c3ccccn3)c(-c3ccccn3)c12 | > 100 | > 50 µM |  | 73 |
| CC/N=C(\S)Nc1[nH]nc2nnc(-c3ccco3)cc12 |  | > 100 µM |  |  |
| Oc1[nH]nc2nnc(-c3ccccc3)c(-c3ccccc3)c12 | > 100 | > 50 µM | > 100 | > 100 |
| CC(C)(C)c1ccc(-c2[nH]nc3nnc(N)c-3c2-c2ccc(C(C)(C)C)cc2)cc1 | 8.78 | > 50 µM |  | 8.5 |
| Cc1n[nH]c2nnc(N)c-2c1-c1ccccc1 | 88.3 | > 50 µM | 72.4 | > 100 |

Reference: ChEMBL document CHEMBL1140371, “Pyrazolo[3,4-c]pyridazines as novel and selective inhibitors of cyclin-dependent kinases” (J Med Chem, 2005)
